From PubChem BioAssay
Hits are enriched below; roughly 4.2% of the tested compounds scored in any of these assays.
SKKanGAS inh = SKKanGAS growth inhibition; hit rate 1.3% among 300,000; inhibition, % at 7.5 µM; S. pyogenes SKKanGAS, kanamycin growth, BacTiter-Glo, 6 h;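 active means mean replicate score, as percent of positive control median, at least 50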;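 further: strain carries kanamycin resistance gene driven by streptokinase promoter and grows in 40 µg/ml kanamycin; loss of luminescence reflects streptokinase promoter inhibition or plain growth inhibition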
Rad51 HR inh = Rad51 (human) homologous recombination inhibition. Q06609. hRad51 DNA strand exchange, fluorescence dequenching. inhibition, % at 10 µM. hit rate 0.085% among 200,000;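 active means inhibition above 40% at the single screening dose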
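System: hRad51 filaments on single-stranded DNA; reagent: Fluorescein- and BHQ1-tagged 47-mer duplex; compound dosing: one concentration, 10 µM final; timing: filaments 15 min 37 °C, then compound 30 min; measured by: fluorescein emission 520 nm, excitation 485 nm; benchmarks: per-plate controls and blanks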
Autophagy mod = alters autophagy in cells; calls only at 10 µM (by protocol); MEF GFP-LC3 puncta imaging; test concentration mostly 10 µM; hit rate 0.98% among 190,000;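 active means percentage of spot-positive cells more than 3 SD above its plate mean, without a fluorescence outlier flag or 80% toxicity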
Cl transport mod = KCC2 (human) Cl- transport modulation. Q9H2X9. KCC2 cells, thallium flux FluoZin-2 fluorescence. B-score of Tl+ flux slope (higher = more flux/activation; lower = inhibition) at 10 µM. hit rate 2.2% among 190,000;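 active means thallium flux slope and its plate-corrected score both differing from the plate sample mean at a set confidence after two filtering rounds, in either direction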;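 further: slope of fluorescence scaled to starting intensity during 10 to 20 s after thallium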
Target sequence (Q9H2X9 whole entry, looked up): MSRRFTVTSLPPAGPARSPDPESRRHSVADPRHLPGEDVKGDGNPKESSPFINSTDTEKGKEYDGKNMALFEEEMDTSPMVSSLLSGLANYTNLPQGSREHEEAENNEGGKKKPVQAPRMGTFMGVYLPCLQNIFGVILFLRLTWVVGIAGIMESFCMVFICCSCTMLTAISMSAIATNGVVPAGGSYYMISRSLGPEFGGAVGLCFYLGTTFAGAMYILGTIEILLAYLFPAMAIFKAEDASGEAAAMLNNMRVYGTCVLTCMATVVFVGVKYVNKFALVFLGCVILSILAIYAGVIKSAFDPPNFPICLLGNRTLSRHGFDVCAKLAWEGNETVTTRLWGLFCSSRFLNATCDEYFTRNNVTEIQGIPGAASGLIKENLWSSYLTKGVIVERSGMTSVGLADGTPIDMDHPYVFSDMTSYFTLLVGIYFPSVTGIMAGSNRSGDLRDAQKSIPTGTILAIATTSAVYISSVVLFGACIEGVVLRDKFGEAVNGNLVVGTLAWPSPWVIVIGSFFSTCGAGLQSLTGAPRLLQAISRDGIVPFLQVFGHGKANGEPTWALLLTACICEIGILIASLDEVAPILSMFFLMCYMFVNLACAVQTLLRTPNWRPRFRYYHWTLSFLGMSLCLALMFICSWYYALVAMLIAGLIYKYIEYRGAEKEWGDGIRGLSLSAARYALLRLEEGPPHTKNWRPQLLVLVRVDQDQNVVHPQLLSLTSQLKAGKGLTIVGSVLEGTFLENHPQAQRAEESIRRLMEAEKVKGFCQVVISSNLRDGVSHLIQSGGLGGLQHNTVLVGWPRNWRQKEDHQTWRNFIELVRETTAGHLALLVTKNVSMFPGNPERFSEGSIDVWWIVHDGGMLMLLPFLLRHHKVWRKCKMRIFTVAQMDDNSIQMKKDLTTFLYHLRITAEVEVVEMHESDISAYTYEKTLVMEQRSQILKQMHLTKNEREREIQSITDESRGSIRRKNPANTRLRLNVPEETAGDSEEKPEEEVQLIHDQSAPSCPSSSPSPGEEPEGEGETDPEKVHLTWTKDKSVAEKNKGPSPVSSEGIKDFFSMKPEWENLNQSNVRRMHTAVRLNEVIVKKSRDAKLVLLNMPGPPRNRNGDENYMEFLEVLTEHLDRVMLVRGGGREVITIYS
Ins promoter up = MIN6 insulin promoter up-regulation; MIN6 insulin promoter-GFP reporter, high-content imaging; active compounds read high; z-score at 5 µM; hit rate 0.3% among 190,000; AID 1625;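 active means z-score above 3 at 5 µM with at least 500 cells counted in the well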
WT yeast gro inh = growth inhibition of WT yeast, mitochondrial fusion screen | mitochondrial fusion phenotypic screen, WT strain | inhibition, % at 10 µM | hit rate 2.1% among 190,000 | AID 1362; in the data active means inhibition above about 58%; tested in S. cerevisiae
Of the large screens only hits and unclear results are named; the others gave an inactive call.

COc1ccc(/C=N/Nc2nc(Nc3ccccc3)nc(N3CCCCC3)n2)cc1OC	SKKanGAS inh 72 (no result: Ins promoter up)
Fc1ccccc1Nc1nc2c(s1)CCc1ccccc1-2	WT yeast gro inh 64 (no result: SKKanGAS inh, Rad51 HR inh)
COc1ccc(CNC(=O)c2csc(Cc3ccc(OC)cc3)n2)cc1	none (no result: Cl transport mod, Ins promoter up)
COc1ccc(-c2cc(C(F)(F)F)n3nc(C(=O)NCc4ccco4)cc3n2)cc1	Autophagy mod active (no result: Cl transport mod)
Cn1cc(C(=O)N2CCc3ccccc32)cn1	none
CCOC(=O)N1CCN(CC(O)COC2CC(C)CCC2C(C)C)CC1 (stereo not drawn)	WT yeast gro inh 77
COc1ccc(C(=O)Oc2cccc3cccnc23)cc1[N+](=O)[O-]	none
COc1ccccc1N=Nc1nc(-c2ccccc2)c(-c2ccccc2)[nH]1	SKKanGAS inh 67, WT yeast gro inh 64 (no result: Rad51 HR inh)
COC(=O)CCSCC(=O)N1N=C(c2ccc(Br)cc2)CC1c1cccc(OC)c1OC (stereo not drawn)	none (no result: Cl transport mod)
COc1ccccc1C(=O)NC(=S)N1CCCc2ccccc21	none (no result: Cl transport mod)
O=[N+]([O-])c1cc(-c2nnc(-c3ccccc3)o2)ccc1Oc1ccc(Cl)cc1	none
Cc1cc(N/N=C/c2cccc(Cl)c2)nc(NCc2ccccc2)n1	WT yeast gro inh 82.1 (no result: Ins promoter up)
Cc1cc(C(F)(F)F)c2c(n1)sc1c(O)cc(=O)[nH]c12	SKKanGAS inh 50.2 (no result: Cl transport mod)
COc1ccc(OC)c2sc(NC(=O)c3ccc(Cl)s3)nc12	none (no result: Cl transport mod)
COc1ccc(C(C)=O)cc1CSc1nc2ccccc2c(=O)n1-c1cccc(C)c1	WT yeast gro inh 64.8 (no result: Rad51 HR inh)
Cc1ccc(S(=O)(=O)n2c3ccc(Cl)cc3c3nc(C)sc32)cc1	WT yeast gro inh 64 (no result: Rad51 HR inh)
O=C(Oc1ccc(Cl)c2cccnc12)c1cccnc1	SKKanGAS inh 67.5 (no result: Rad51 HR inh, Autophagy mod, Cl transport mod, Ins promoter up, WT yeast gro inh)
CCOC(=O)C1(Cc2ccccc2)CCN(Cc2cc(OC)c3c(c2)OCO3)CC1	none
CCOC(=O)N1CCN(CC(O)COCCC23CC4CC(CC(C4)C2)C3)CC1 (stereo not drawn)	WT yeast gro inh 60 (no result: Cl transport mod)
OCc1cc(C(O)CNCCCCCCOCCCCc2ccccc2)ccc1O (stereo not drawn)	Cl transport mod -3.05 (no result: Autophagy mod)
O=[N+]([O-])c1cccc(/C=N/NC2CCS(=O)(=O)C2)c1 (stereo not drawn)	none (no result: Rad51 HR inh, Autophagy mod, Ins promoter up, WT yeast gro inh)
CCOC(=O)C1(Cc2ccccc2)CCN(Cc2cccc3c2OCO3)CC1	Autophagy mod active
COc1c[nH]n(-c2ccccc2)c(=O)c1=O	none (no result: Rad51 HR inh, Autophagy mod, Cl transport mod, Ins promoter up, WT yeast gro inh)
O=C(COc1ccc(Br)cc1)OCCN1CCCCC1	none (no result: Rad51 HR inh, Autophagy mod, Cl transport mod, Ins promoter up, WT yeast gro inh)
Cc1ccc(C(=O)Nc2ncc3c(n2)CC(c2ccco2)CC3=O)cc1 (stereo not drawn)	none
COCCOC(=O)c1c(NC(=O)COC(=O)Cc2cccc(OC)c2)sc(C(N)=O)c1C	none (no result: Rad51 HR inh, Autophagy mod, Cl transport mod, Ins promoter up, WT yeast gro inh)
CCOC(=O)C1(Cc2ccccc2C(F)(F)F)CCN(Cc2ccon2)CC1	none (no result: Autophagy mod, WT yeast gro inh)
Cc1ccc2c(c1)C(=O)CC(O)(C(F)(F)F)O2 (stereo not drawn)	none (no result: Rad51 HR inh, Autophagy mod, WT yeast gro inh)
CCCOc1ccc(-c2nc(C#N)c(N3CCC(C(N)=O)CC3)o2)cc1	WT yeast gro inh 94.2
O=C1C(Cc2c[nH]c3ccccc23)NC(=S)N1C1CCCCC1 (stereo not drawn)	none (no result: SKKanGAS inh)
COc1cccc(CN2CCCC(C(=O)Nc3ccc(-c4cscn4)cc3)C2)c1 (stereo not drawn)	none (no result: Rad51 HR inh, Autophagy mod, Cl transport mod, Ins promoter up, WT yeast gro inh)
CC(C)(C)NC(=O)C(c1ccco1)N(Cc1ccc2c(c1)OCO2)C(=O)c1snc(C(N)=O)c1N (stereo not drawn)	none (no result: Rad51 HR inh, Autophagy mod, Cl transport mod, Ins promoter up, WT yeast gro inh)
COCCn1c(N)c(C(=O)Nc2sc3c(c2C(=O)OC)CCCC3)c2nc3ccccc3nc21	SKKanGAS inh 58
CC1CC(NC(=O)c2c(O)nc3sccn3c2=O)CC(C)(C)C1 (stereo not drawn)	SKKanGAS inh 50.1 (no result: Rad51 HR inh, Autophagy mod, Cl transport mod, Ins promoter up, WT yeast gro inh)
COC(=O)c1cncc(C)c1	none (no result: Autophagy mod, Cl transport mod, WT yeast gro inh)
CCCn1c2c(c(O)c(C(=O)Nc3nc(C)cs3)c1=O)CCCC2	none
c1ccc(-c2cn3nc(-c4ccccc4)cnc3n2)cc1	Autophagy mod active (no result: SKKanGAS inh)
CC1(C)CC(NC(=O)c2sc3cc(Cl)ccc3c2Cl)CC(C)(C)N1	none
O=C(NC(=O)c1cnccc1C(F)(F)F)Nc1ccccc1	none (no result: Autophagy mod, WT yeast gro inh)
COc1ccc(C2CC(c3ccc(Br)cc3)=NN2C(=O)c2cccnc2)cc1 (stereo not drawn)	WT yeast gro inh 64.1 (no result: Rad51 HR inh)
COc1ccc(C2c3sc(=O)[nH]c3SC3C4CCC(C4)C23)cc1 (stereo not drawn)	WT yeast gro inh 65.3
CC(=O)C1=C(C)Nc2ncnn2C1c1cccc(Br)c1 (stereo not drawn)	none (no result: Rad51 HR inh, Autophagy mod, Cl transport mod, Ins promoter up, WT yeast gro inh)
CC1CCN(C(=O)c2ccc3c(c2)NC(=O)/C(=C/c2ccccc2)S3)CC1	SKKanGAS inh 76.4 (no result: Rad51 HR inh, Autophagy mod, Cl transport mod, Ins promoter up, WT yeast gro inh)
